Assay results published in ChEMBL document CHEMBL1157370, “Efficacy of a novel rifamycin derivative, ABI-0043, against Staphylococcus aureus in an experimental model of foreign-body infection” (Antimicrob Agents Chemother, 2007).
Converted amounts (≈) assume the structure as drawn.

Experiments:
Staphylococcus aureus [1] = experiment: Antibacterial activity against Staphylococcus aureus ATCC 29213 assessed as stationary-growth-phase minimal bactericidal concentration after 24 hrs by macrotube dilution method; assay type: functional; settings: ATCC 29213, 24 h
Staphylococcus aureus [2] = experiment: Ratio of MBC for Staphylococcus aureus ATCC 29213 during stationary-growth phase to logarithmic-growth phase
[3] = Cmax in albino guinea pig cage fluid at 12.5 mg/kg, ip administered every 12 hrs for 4 days; assay type: ADME, organism-based, Cavia porcellus, Interstitial fluid; design: dose 12.5 mg/kg, route intraperitoneal
Outline: (§1)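 Noninfected guinea pigs with subcutaneous tissue cages received ip dosing, either a single dose or every 12 h for 4 days (multiple-dose values taken on day 4). Cage fluid was aspirated over 12 h, mixed with EDTA, centrifuged and stored at −20°C. Drug levels were measured by agar diffusion bioassay. Cmin was taken 12 h after dosing. Values are means ± SD from 12 aspirates.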

Staphylococcus aureus [4] = experiment: Antibacterial activity against Staphylococcus aureus ATCC 29213 by macrotube dilution method; assay type: functional
Outline: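 S. aureus from overnight culture, inoculum 5 × 10^5 CFU/ml, in cation-adjusted Mueller-Hinton broth; twofold? no—serial drug dilutions (tips changed each dilution) per CLSI macrotube method. MIC = lowest concentration with no visible growth. Run in triplicate, median reported.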

[5] = Cmin in albino guinea pig cage fluid at 3 mg/kg, ip administered as single dose measured after 12 hrs; assay type: ADME, organism-based, Cavia porcellus; design: dose 3 mg/kg, route intraperitoneal; settings: read-out: Cmin
Outline: (§2)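 Noninfected cage-bearing guinea pigs given one ip dose. Cage fluid aspirated over 12 h, mixed with EDTA and centrifuged. Levels measured in triplicate by agar diffusion bioassay with S. pneumoniae ATCC 49619 indicator (detection limit 0.0005 μg/ml). Cmin taken 12 h post-dose; means ± SD from 12 aspirates.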

Staphylococcus aureus [6] = experiment: Antibacterial activity against Staphylococcus aureus ATCC 29213 infected albino guinea pig tissue-cage infection model assessed as infection cure rate at 3 mg/kg, ip administered every 12 hrs for 4 days; assay type: functional; settings: route intraperitoneal
Outline: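 Guinea pig subcutaneous Teflon tissue-cage model infected with 2 × 10^4 CFU S. aureus. Drug given ip every 12 h for 4 days from 24 h post-infection. Cages removed on day 9, vortexed in 10 ml TSB, incubated 24 h at 37°C and plated on sheep blood agar. Cure rate = fraction of cages with no growth; ≥12 cages per regimen.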

[7] = Cmin in albino guinea pig cage fluid at 12.5 mg/kg, ip administered as single dose measured after 12 hrs; assay type: ADME, organism-based, Cavia porcellus; design: dose 12.5 mg/kg, route intraperitoneal; settings: read-out: Cmin; outline: as §1
Staphylococcus aureus [8] = experiment: Antibacterial activity against Staphylococcus aureus ATCC 29213 infected albino guinea pig tissue-cage infection model assessed as bacterial count at 12 mg/kg, ip administered every 12 hrs for 4 days measured during treatment period; assay type: functional; settings: route intraperitoneal
Outline: (§3)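 Male albino guinea pigs (640–800 g) carrying four subcutaneous Teflon tissue cages; cages inoculated with 2 × 10^4 CFU S. aureus. Drug given ip in saline (5 ml total) every 12 h for 4 days, starting 24 h post-infection. Cage-fluid log10 CFU/ml measured on day 1 (baseline), day 4 before last dose (during treatment), and day 9 (5 days after treatment). ≥12 cages (3 animals) per regimen; mean reported.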

[9] = Ratio of peak drug level in albino guinea pig cage fluid at 12.5 mg/kg, ip to MIC for Staphylococcus aureus ATCC 29213; assay type: functional; settings: route intraperitoneal
Outline: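 The peak cage-fluid concentration after a single ip dose was divided by the MIC. MIC was determined by macrotube dilution in cation-adjusted Mueller-Hinton broth with an inoculum of 5 × 10^5 CFU/ml, read visually as the lowest concentration with no growth. Tests were run in triplicate and the median reported.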

[10] = Cmax in albino guinea pig cage fluid at 3 mg/kg, ip administered as single dose; assay type: ADME, organism-based, Cavia porcellus, Interstitial fluid; design: dose 3 mg/kg, route intraperitoneal; outline: as §2
[11] = Cmax in albino guinea pig cage fluid at 12.5 mg/kg, ip administered as single dose; assay type: ADME, organism-based, Cavia porcellus, Interstitial fluid; design: dose 12.5 mg/kg, route intraperitoneal; outline: as §1
Staphylococcus aureus [12] = experiment: Antibacterial activity against Staphylococcus aureus ATCC 29213 assessed as logarithmic-growth-phase minimal bactericidal concentration after 24 hrs by macrotube dilution method; assay type: functional; settings: ATCC 29213, 24 h
Outline: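 MBClog: cation-adjusted Mueller-Hinton broth, macrotube dilution, inoculum 5 × 10^5 CFU/ml taken from overnight culture; lowest concentration cutting initial count by >99.9% (3 log10 CFU/ml) after 24 h incubation. Run in triplicate, median reported.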

[13] = Ratio of peak drug level in albino guinea pig cage fluid at 12.5 mg/kg, ip to MBC for Staphylococcus aureus ATCC 29213 during stationary-growth phase; settings: route intraperitoneal
Staphylococcus aureus [14] = experiment: Antibacterial activity against Staphylococcus aureus ATCC 29213 infected albino guinea pig tissue-cage infection model assessed as bacterial count at 12 mg/kg, ip administered every 12 hrs for 4 days measured after treatment period; assay type: functional; settings: route intraperitoneal; outline: as §3
Staphylococcus aureus [15] = experiment: Antibacterial activity against Staphylococcus aureus ATCC 29213 infected albino guinea pig tissue-cage infection model assessed as infection cure rate at 12.5 mg/kg, ip administered every 12 hrs for 4 days; assay type: functional; settings: route intraperitoneal
Outline: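 Guinea pig tissue-cage S. aureus infection (2 × 10^4 CFU per cage), treated ip every 12 h for 4 days, starting 24 h after inoculation. Cages were explanted 5 days after treatment ended, vortexed in 10 ml TSB and incubated at 37°C. After 24 h, 50 μl was plated on sheep blood agar. Cure rate is the fraction of cages with no growth; at least 12 cages per regimen.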

[16] = Cmin in albino guinea pig cage fluid at 5 mg/kg, ip administered as single dose measured after 12 hrs; assay type: ADME, organism-based, Cavia porcellus; design: dose 5 mg/kg, route intraperitoneal; settings: read-out: Cmin
Outline: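 Single ip dose to noninfected cage-bearing guinea pigs. Cage fluid EDTA-treated and centrifuged, then assayed with E. coli V6311/65 bioassay (detection limit 0.01 μg/ml). Trough measured 12 h after dosing; means ± SD from 12 aspirates.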

in vivo = settings: guinea pig, cage fluid, ip, 5 mg/kg
Staphylococcus aureus [17] = experiment: Antibacterial activity against Staphylococcus aureus ATCC 29213 infected albino guinea pig tissue-cage infection model assessed as bacterial count at 12.5 mg/kg, ip administered every 12 hrs after 4 days; assay type: functional; settings: route intraperitoneal
Outline: (§4)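 Male albino guinea pigs (640 to 800 g) carried four subcutaneous perforated Teflon cages. After two weeks, sterility was confirmed and each cage was inoculated percutaneously with 2 × 10^4 CFU S. aureus in 200 μl. Treatment began 24 h later: ip every 12 h for 4 days (8 doses). Quantitative cage-fluid cultures were taken on day 1, before the last dose (day 4) and 5 days after treatment (day 9). At least 12 cages (3 animals) per regimen.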

Staphylococcus aureus [18] = experiment: Antibacterial activity against Staphylococcus aureus ATCC 29213 infected albino guinea pig tissue-cage infection model assessed as bacterial count at 12.5 mg/kg, ip administered every 12 hrs after 5 days; assay type: functional; settings: route intraperitoneal; outline: as §4

CO[C@H]1/C=C/O[C@@]2(C)Oc3c(C)c(O)c4c(=O)c(c5oc6cc(N7CCN(C)CC7)cc(O)c6nc-5c4c3C2=O)NC(=O)/C(C)=C\C=C\[C@H](C)[C@H](O)[C@@H](C)[C@@H](O)[C@@H](C)[C@H](O)[C@@H]1C
MBC (Staphylococcus aureus [1]): 0.25 µg/mL (≈ 0.292 µM)
Ratio (Staphylococcus aureus [2]): 31.3
Cmax [3]: 820 ng/mL
MIC (Staphylococcus aureus [4]): 0.001 µg/mL (≈ 0.00117 µM)
concentration at 12 h [5]: 40 ng/mL
Activity (Staphylococcus aureus [6]): 8%
concentration at 12 h [7]: 140 ng/mL
log10CFU/ml (Staphylococcus aureus [8]): 3.24
Ratio [9]: 1130
Cmax [10]: 110 ng/mL
Cmax [11]: 1130 ng/mL
MBC (Staphylococcus aureus [12]): 0.008 µg/mL (≈ 0.00934 µM)
Ratio [13]: 4.52
log10CFU/ml (Staphylococcus aureus [14]): 1.57
Activity (Staphylococcus aureus [15]): 58%

C[C@H]1COc2c(N3CCN(C)CC3)c(F)cc3c(=O)c(C(=O)O)cn1c23.C[C@H]1COc2c(N3CCN(C)CC3)c(F)cc3c(=O)c(C(=O)O)cn1c23.O [LEVOFLOXACIN]
MBC (Staphylococcus aureus [1]): 40 µg/mL
Ratio (Staphylococcus aureus [2]): 125
concentration at 12 h [16]: 10 ng/mL
MIC (Staphylococcus aureus [4]): 0.16 µg/mL
Cmax (in vivo): 970 ng/mL
MBC (Staphylococcus aureus [12]): 0.32 µg/mL

CO[C@H]1/C=C/O[C@@]2(C)Oc3c(C)c(O)c4c(O)c(c(/C=N/N5CCN(C)CC5)c(O)c4c3C2=O)NC(=O)/C(C)=C\C=C\[C@H](C)[C@H](O)[C@@H](C)[C@@H](O)[C@@H](C)[C@H](OC(C)=O)[C@@H]1C [RIFAMPIN]
MBC (Staphylococcus aureus [1]): 3.6 µg/mL (≈ 4.37 µM)
Cmax [3]: 610 ng/mL
MIC (Staphylococcus aureus [4]): 0.016 µg/mL (≈ 0.0194 µM)
log10CFU/ml (Staphylococcus aureus [17]): 3.68
log10CFU/ml (Staphylococcus aureus [18]): 1.43
concentration at 12 h [7]: 140 ng/mL
MBC (Staphylococcus aureus [12]): 0.8 µg/mL (≈ 0.972 µM)
Activity (Staphylococcus aureus [15]): 46%
